Screening results as filed in PubChem.
In the library only some 1.6% were active in any assay of this set; here they are far more common.
PPC-1+TRAIL kill – compounds killing PPC-1 cancer cells with TRAIL present, primary screen, TRAIL potentiator project, ATPLite luminescence, uHTS; actives 0.41% (n = 220,000); AID 1443, 2008; cell killing (% activity), % at 4 µM or 5 µM; PPC-1 cells + TRAIL, ATPLite viability luminescence;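 active = cell killing above 50% in the first pass at 4 µM, then a duplicate retest at 5 µM averaging 50% or more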;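 also: plate controls were cells with TRAIL plus DMSO for no effect and medium-only wells lacking cells for full effect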
FLuc act counter – FLuc activators, initial screening, artefact control for FLuc-dependent activation tests, biochemical, ATPlite luminescence | Luciferin 4-monooxygenase (Photinus pyralis), P08659 | ATPlite luciferase biochemical, 10 min; 0 = ATP-free wells, 1 = DMSO control | activation factor at 10 µM | 200,000 tested, under 10 active | AID 1027, 2008;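 active = luciferase activation factor, scaled between plate controls, of at least 2 with compound at 10 µM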
Target sequence (P08659 whole entry, looked up): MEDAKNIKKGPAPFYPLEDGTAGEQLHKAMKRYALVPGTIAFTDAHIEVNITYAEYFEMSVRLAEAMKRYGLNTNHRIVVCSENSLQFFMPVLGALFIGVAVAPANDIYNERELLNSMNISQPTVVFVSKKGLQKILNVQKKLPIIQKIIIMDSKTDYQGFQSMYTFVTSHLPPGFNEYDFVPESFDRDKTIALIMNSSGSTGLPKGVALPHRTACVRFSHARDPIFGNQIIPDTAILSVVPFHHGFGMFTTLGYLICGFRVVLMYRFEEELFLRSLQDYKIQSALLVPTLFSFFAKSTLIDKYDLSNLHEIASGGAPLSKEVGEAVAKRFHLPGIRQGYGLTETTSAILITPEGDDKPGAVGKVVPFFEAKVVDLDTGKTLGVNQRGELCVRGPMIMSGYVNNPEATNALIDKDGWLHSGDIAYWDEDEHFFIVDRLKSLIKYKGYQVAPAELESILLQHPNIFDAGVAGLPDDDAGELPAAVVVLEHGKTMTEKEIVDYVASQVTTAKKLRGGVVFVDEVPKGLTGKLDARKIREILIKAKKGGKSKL
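System: Luciferase/luciferin detection reagent, cell-free biochemical luciferase assay | Medium: PBS buffer for ATP | Dosing: Test compounds dosed from 2 mM stocks in 100% DMSO | Timing: 10 min at ambient temperature | Signal: Luminescence measurement of luciferase light output | Evaluation: Luciferase activation, seen as luminescence increase over controls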
TRAIL sens C8 – viability loss with TRAIL in NB7+C8 cells, primary screen, TRAIL sensitizer project, cell-based, ATPlite luminescence; inhibition (viability loss, TRAIL sensitization), % at 10 µM; actives 1% (n = 360,000); AID 624354, 2012;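 active = compounds causing at least 50% loss of cell viability in the single-dose screen, relative to plate controls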
FLuc inh counter – firefly luciferase enzyme inhibitors, primary screen, artefact control for luciferase-based inhibitor screens, biochemical, luminescence, ATPLite; inhibition, % at 10 µM; actives 1.5% (n = 200,000); Luciferin 4-monooxygenase (Photinus pyralis), P08659; 10 min;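 active = inhibition above about 50% when tested at 10 µM, limit read from the data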
PPC-1 tox – cytotoxicity in PPC-1 cells, confirmation, cytotoxicity control for TRAIL apoptosis potentiator project, cell-based, ATP content luminescence | shares compounds with PPC-1+TRAIL kill | cytotoxicity, % at 5 µM | actives 50% (n = 1,200) | PPC-1 viability, ATPlite luminescence, overnight;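 active = reconfirmed compounds whose average cytotoxicity reaches 50% or more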;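 also: 0% = DMSO-treated cells and 100% = wells holding medium but no cells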
The depositor's hits bear a star.

Results for CC1CCCN(CCCN2C(=O)C3C(C(=O)Nc4cccc(Cl)c4)C4C=CC3(O4)C2C(=O)NC2CCCCC2)C1 (configuration not stated) ?
TRAIL sens C8: 12

What do the screens show for `CC1=NNC(=O)C1CC(=O)N/N=C/C(Br)=C/c1ccccc1` (configuration not stated)?
PPC-1+TRAIL kill: 20; TRAIL sens C8: -6

How did Cc1ccc(C(=O)Nc2ccc(O)c(C(=O)O)c2)o1 do in these assays?
PPC-1+TRAIL kill: -1; FLuc act counter: 1; TRAIL sens C8: -1; FLuc inh counter: 2; PPC-1 tox: -7

Results for COc1ccccc1-c1nc(-c2ccccn2)no1 ?
PPC-1+TRAIL kill: 63*; FLuc act counter: 0.1; TRAIL sens C8: 73*; FLuc inh counter: 88*; PPC-1 tox: 63*

Results for CCOC(=O)C1(C)CCN1C(=O)/C=C/c1ccccc1 (configuration not stated) ?
TRAIL sens C8: -5

Results for CCn1c(-c2ccc(N(C)C)cc2)nc2ccccc21 ?
PPC-1+TRAIL kill: 60*; FLuc act counter: 0.2; TRAIL sens C8: 65*; FLuc inh counter: 85*; PPC-1 tox: 60*

What do the screens show for `Cc1cc(=O)[nH]c(NN=Cc2cc(Br)ccc2O)n1`?
TRAIL sens C8: -2

Results for Cc1cc(N2CC(=O)N(CCc3ccccc3)C(=O)C2)n2ncnc2n1 ?
PPC-1+TRAIL kill: 10; FLuc act counter: 1; TRAIL sens C8: -18; FLuc inh counter: -5; PPC-1 tox: -2

Results for CCN1CCN(Cc2ccc(NC(=O)c3ccc(C)c(NC(=O)c4ccc5n[nH]nc5c4)c3)cc2C(F)(F)F)CC1 ?
PPC-1+TRAIL kill: -2; TRAIL sens C8: -10

What do the screens show for `CC(=O)NC(CCc1ccc(Cl)c(Cl)c1)c1cccc(O)c(=O)c1` (configuration not stated)?
TRAIL sens C8: 15

Results for O=C(CSc1nnc(-c2cccs2)o1)NCC1CN(Cc2ccccc2)CCO1 (configuration not stated) ?
PPC-1+TRAIL kill: 1; FLuc act counter: 1; TRAIL sens C8: -14; FLuc inh counter: -1; PPC-1 tox: 7

How did Cc1csc(N/N=C/c2ccccn2)n1 do in these assays?
PPC-1+TRAIL kill: 39; FLuc act counter: 0.1; TRAIL sens C8: 73*; FLuc inh counter: 92*; PPC-1 tox: 32

How did NC(=O)c1ccsc1NC(=O)c1ccc2c(c1)CCCC2 do in these assays?
PPC-1+TRAIL kill: 78*; FLuc act counter: 0.1; TRAIL sens C8: 85*; FLuc inh counter: 91*; PPC-1 tox: 76*

What do the screens show for `O=c1[nH]nc(Br)c(=O)n1C(c1ccccc1)c1ccccc1`?
TRAIL sens C8: -13

What do the screens show for `COc1ccc(C(C(=O)NC2CCCCC2)N(C(=O)c2ccccn2)c2cccnc2)cc1` (configuration not stated)?
FLuc act counter: 1; TRAIL sens C8: -4; FLuc inh counter: 2

Results for O=C(Nc1nnc(C2CC2)s1)c1cc2ccccc2o1 ?
TRAIL sens C8: 18

How did CCOC(=O)N1CCN(C(=O)c2nc3ccccc3s2)CC1 do in these assays?
PPC-1+TRAIL kill: 12; FLuc act counter: 1; TRAIL sens C8: 2; FLuc inh counter: 2; PPC-1 tox: -1

What do the screens show for `c1ccc(N2CCN(c3nc4cc5c(cc4s3)OCO5)CC2)cc1`?
PPC-1+TRAIL kill: 26; FLuc act counter: 0.7; TRAIL sens C8: 17; FLuc inh counter: 29

What do the screens show for `O=C(Nc1ccc(N2CCOCC2)cc1)c1cnsn1`?
PPC-1+TRAIL kill: 73*; FLuc act counter: 0.1; TRAIL sens C8: 71*; FLuc inh counter: 90*; PPC-1 tox: 71*

What do the screens show for `COc1cccc(N2CCN(C(=O)c3ccc(CSc4nc5ccncc5[nH]4)cc3)CC2)c1`?
PPC-1+TRAIL kill: 0; FLuc act counter: 0.9; TRAIL sens C8: 11; FLuc inh counter: 6

What do the screens show for `COc1ccccc1NC(=O)N(C)C[C@@H]1OCc2cnnn2CCCC(=O)N([C@@H](C)CO)C[C@H]1C`?
TRAIL sens C8: 1

What do the screens show for `CC(=O)Nc1sc2c(c1-c1nc3ccccc3s1)CCN(C(C)C)C2`?
PPC-1+TRAIL kill: 37; FLuc act counter: 1; TRAIL sens C8: 54*; FLuc inh counter: -3; PPC-1 tox: 27

What do the screens show for `CCOC(=O)c1cnc(Nc2nc3ccccc3o2)nc1C`?
PPC-1+TRAIL kill: 81*; FLuc act counter: 0.1; TRAIL sens C8: 88*; FLuc inh counter: 91*; PPC-1 tox: 79*
